From ChEMBL document CHEMBL2176925, “Novel ¹⁸F-labeled benzoxazole derivatives as potential positron emission tomography probes for imaging of cerebral β-amyloid plaques in Alzheimer's disease” (J Med Chem, 2012)

Experiments:
Brain [1] = experiment: Drug uptake in wild type C57BL6 mouse brain at 40.7 MBq, iv after 30 mins by autoradiographic analysis; type: ADME, organism-based; conditions: in vivo, 0.5 h
How it was run: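 Wild-type C57BL6 mice (18 months) received 40.7 MBq tracer iv via the femoral vein in 100 μL saline with 5% EtOH. Decapitated at 30 min, and brains frozen in powdered dry ice. 20 μm sections exposed to an imaging plate for 8 h, then the same sections stained with thioflavin-S.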

Kidney [2] = experiment: Drug uptake in ddY mouse kidney at 370 kBq/100 ul, iv at 10 mins by gamma-counting analysis; type: ADME, organism-based; conditions: in vivo
How it was run: (§1)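 Normal male ddY mice (5 weeks, 20−22 g, n = 5) received 370 kBq of tracer in 100 μL saline with 5% EtOH via tail vein. Mice were sacrificed at set times after injection, and organs were excised, weighed and γ-counted against diluted injectate aliquots. Values are %ID per gram, except stomach and intestine as %ID per organ, given as mean ± SD of 5 mice.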

Blood [3] = experiment: Drug uptake in ddY mouse blood at 370 kBq/100 ul, iv at 10 mins by gamma-counting analysis; type: ADME, organism-based; conditions: in vivo; how it was run: as §1
Kidney [4] = experiment: Drug uptake in ddY mouse kidney at 370 kBq/100 ul, iv at 30 mins by gamma-counting analysis; type: ADME, organism-based; conditions: in vivo, 0.5 h; how it was run: as §1
Stomach [5] = experiment: Drug uptake in ddY mouse stomach assessed per organ at 370 kBq/100 ul, iv at 30 mins by gamma-counting analysis; type: ADME, organism-based; conditions: in vivo, 0.5 h
How it was run: (§2)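 Male ddY mice (5 weeks, 20−22 g, n = 5) received tracer in saline with 5% EtOH, 370 kBq/100 μL, by tail vein. Killed at set times after dosing. Stomach removed, weighed and γ-counted against diluted aliquots of the injected dose. Reported as % injected dose per organ, mean ± SD of 5 mice.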

Bone [6] = experiment: Drug uptake in ddY mouse bone at 370 kBq/100 ul, iv at 2 mins by gamma-counting analysis; type: ADME, organism-based, Bone element; conditions: in vivo; how it was run: as §1
Stomach [7] = experiment: Drug uptake in ddY mouse stomach assessed per organ at 370 kBq/100 ul, iv at 60 mins by gamma-counting analysis; type: ADME, organism-based; conditions: in vivo, 1 h; how it was run: as §2
Liver [8] = experiment: Drug uptake in ddY mouse liver at 370 kBq/100 ul, iv at 10 mins by gamma-counting analysis; type: ADME, organism-based; conditions: in vivo; how it was run: as §1
Brain [9] = experiment: Ratio of drug uptake in brain at 2 mins to drug uptake in brain at 60 mins in ddY mouse at 370 kBq/100 ul, iv; type: ADME, organism-based; conditions: in vivo
How it was run: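 Tail-vein injection of 370 kBq/100 μL (saline, 5% EtOH) into male ddY mice (5 weeks, 20−22 g, n = 5). Brain excised at 2 and 60 min, weighed and γ-counted against diluted injectate. Uptake is %ID/g, and the ratio is brain at 2 min divided by brain at 60 min.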

Brain [10] = experiment: Drug uptake in ddY mouse brain at 370 kBq/100 ul, iv at 30 mins by gamma-counting analysis; type: ADME, organism-based; conditions: in vivo, 0.5 h; how it was run: as §1
Heart [11] = experiment: Drug uptake in ddY mouse heart at 370 kBq/100 ul, iv at 30 mins by gamma-counting analysis; type: ADME, organism-based; conditions: in vivo, 0.5 h; how it was run: as §1
Intestine [12] = experiment: Drug uptake in ddY mouse intestine at 370 kBq/100 ul, iv at 2 mins by gamma-counting analysis; type: ADME, organism-based; conditions: in vivo; how it was run: as §1
Spleen [13] = experiment: Drug uptake in ddY mouse spleen at 370 kBq/100 ul, iv at 60 mins by gamma-counting analysis; type: ADME, organism-based; conditions: in vivo, 1 h; how it was run: as §1
Intestine [14] = experiment: Drug uptake in ddY mouse intestine at 370 kBq/100 ul, iv at 10 mins by gamma-counting analysis; type: ADME, organism-based; conditions: in vivo; how it was run: as §1
Heart [15] = experiment: Drug uptake in ddY mouse heart at 370 kBq/100 ul, iv at 10 mins by gamma-counting analysis; type: ADME, organism-based; conditions: in vivo; how it was run: as §1
Kidney [16] = experiment: Drug uptake in ddY mouse kidney at 370 kBq/100 ul, iv at 2 mins by gamma-counting analysis; type: ADME, organism-based; conditions: in vivo; how it was run: as §1
Brain [17] = experiment: Drug uptake in ddY mouse brain at 370 kBq/100 ul, iv at 60 mins by gamma-counting analysis; type: ADME, organism-based; conditions: in vivo, 1 h; how it was run: as §1
Brain [18] = experiment: Drug uptake in healthy human brain at 370 kBq/100 ul after 1 hr by autoradiographic analysis; type: ADME, tissue-based
How it was run: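 Paraffin sections of brain were used: C57BL6 mice (wild-type, 12 months), human AD (person) and normal human. Sections were deparaffinized through xylene and graded ethanol, then equilibrated 30 min in PBS (0.2 M, pH 7.4). Incubated 1 h at room temperature with tracer, 370 kBq/100 μL, washed 1 min in 50% ethanol and rinsed with water. Imaging plate exposed overnight. Plaques confirmed by thioflavin-S or anti-Aβ1-42 monoclonal immunostaining.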

Lung [19] = experiment: Drug uptake in ddY mouse lung at 370 kBq/100 ul, iv at 30 mins by gamma-counting analysis; type: ADME, organism-based; conditions: in vivo, 0.5 h; how it was run: as §1
Intestine [20] = experiment: Drug uptake in ddY mouse intestine at 370 kBq/100 ul, iv at 60 mins by gamma-counting analysis; type: ADME, organism-based; conditions: in vivo, 1 h; how it was run: as §1
[21] = Displacement of [125I]IMPY from amyloid beta (1 to 42) fibrils after 2 hrs by gamma-counting analysis
How it was run: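 Competition binding with aggregated Aβ1-42 fibrils (60 nM final) and [125I]IMPY. Inhibitors were tested at 10⁻⁵–10⁻¹⁰ M (in ethanol) in 0.2 M PBS, pH 7.4, 1 mL, for 2 h at 37 °C with shaking. Nonspecific binding was defined with 1 μM IMPY. Bound ligand was collected by GF/B filtration and γ-counted. Ki was derived from IC50 via Cheng–Prusoff.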

Bone [22] = experiment: Drug uptake in ddY mouse bone at 370 kBq/100 ul, iv at 30 mins by gamma-counting analysis; type: ADME, organism-based, Bone element; conditions: in vivo, 0.5 h; how it was run: as §1
Blood [23] = experiment: Drug uptake in ddY mouse blood at 370 kBq/100 ul, iv at 2 mins by gamma-counting analysis; type: ADME, organism-based; conditions: in vivo; how it was run: as §1
Liver [24] = experiment: Drug uptake in ddY mouse liver at 370 kBq/100 ul, iv at 30 mins by gamma-counting analysis; type: ADME, organism-based; conditions: in vivo, 0.5 h; how it was run: as §1
Liver [25] = experiment: Drug uptake in ddY mouse liver at 370 kBq/100 ul, iv at 2 mins by gamma-counting analysis; type: ADME, organism-based; conditions: in vivo; how it was run: as §1
Spleen [26] = experiment: Drug uptake in ddY mouse spleen at 370 kBq/100 ul, iv at 10 mins by gamma-counting analysis; type: ADME, organism-based; conditions: in vivo; how it was run: as §1
Blood [27] = experiment: Drug uptake in ddY mouse blood at 370 kBq/100 ul, iv at 60 mins by gamma-counting analysis; type: ADME, organism-based; conditions: in vivo, 1 h; how it was run: as §1
Lung [28] = experiment: Drug uptake in ddY mouse lung at 370 kBq/100 ul, iv at 2 mins by gamma-counting analysis; type: ADME, organism-based; conditions: in vivo; how it was run: as §1
Lung [29] = experiment: Drug uptake in ddY mouse lung at 370 kBq/100 ul, iv at 60 mins by gamma-counting analysis; type: ADME, organism-based; conditions: in vivo, 1 h; how it was run: as §1
[30] = n-Octanol-PBS buffer partition coefficient, log D of the compound at 370 kBq after 3 mins at pH 7.4; type: physicochemical
How it was run: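 For log D, tubes containing n-octanol and PBS were vortexed 3 min at room temperature and centrifuged 5 min at 3000 rpm. Weighed samples of the octanol (100 μL) and buffer (500 μL) layers were counted. Log D is the log of the ratio of counts per gram, octanol to PBS.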

Heart [31] = experiment: Drug uptake in ddY mouse heart at 370 kBq/100 ul, iv at 60 mins by gamma-counting analysis; type: ADME, organism-based; conditions: in vivo, 1 h; how it was run: as §1
Stomach [32] = experiment: Drug uptake in ddY mouse stomach assessed per organ at 370 kBq/100 ul, iv at 10 mins by gamma-counting analysis; type: ADME, organism-based; conditions: in vivo; how it was run: as §1

Row | Structure (SMILES) | Drug uptake (Brain [1]) | Drug uptake (Kidney [2]) | Drug uptake (Blood [3]) | Drug uptake (Kidney [4]) | Drug uptake (Stomach [5]) | Drug uptake (Bone [6]) | Drug uptake (Stomach [7]) | Drug uptake (Liver [8]) | Ratio (Brain [9]) | Drug uptake (Brain [10]) | Drug uptake (Heart [11]) | Drug uptake (Intestine [12]) | Drug uptake (Spleen [13]) | Drug uptake (Intestine [14]) | Drug uptake (Heart [15]) | Drug uptake (Kidney [16]) | Drug uptake (Brain [17]) | Drug uptake (Brain [18]) | Drug uptake (Lung [19]) | Drug uptake (Intestine [20]) | further results
1 | CNc1ccc(-c2nc3cc(OCCOCCOCC[18F])ccc3o2)cc1 | Not Active | 8.45 % ID/g | 3.46 % ID/g | 6.84 % ID/g | 1.85 %ID | 3.17 % ID/g | 1.87 %ID | 23.15 % ID/g | 2.67 | 4.07 % ID/g | 4.84 % ID/g | 11.33 % ID/g | 3.42 % ID/g | 25 % ID/g | 4.78 % ID/g | 12.88 % ID/g | 3.04 % ID/g | Not Active | 5.3 % ID/g | 23.91 % ID/g | Ki [21]: 9.3 nM; Drug uptake (Bone [22]): 3.74 % ID/g; Drug uptake (Blood [23]): 4.76 % ID/g; Drug uptake (Liver [24]): 19.31 % ID/g; Drug uptake (Liver [25]): 20.28 % ID/g; Drug uptake (Spleen [26]): 4.22 % ID/g; Drug uptake (Blood [27]): 4.87 % ID/g; Drug uptake (Lung [28]): 8.18 % ID/g; Drug uptake (Lung [29]): 5.22 % ID/g; logD at 0.05 h [30]: 3.09; Drug uptake (Heart [31]): 4.32 % ID/g; Drug uptake (Stomach [32]): 2.36 %ID
2 | CN(C)c1ccc(-c2nc3cc(OCCOCCOCC[18F])ccc3o2)cc1 | Not Active | 5.18 % ID/g | 2.26 % ID/g | 4.08 % ID/g | 1.51 %ID | 1.18 % ID/g | 1.41 %ID | 11.36 % ID/g | 2.5 | 2.5 % ID/g | 3.14 % ID/g | 4.8 % ID/g | 2.25 % ID/g | 15.7 % ID/g | 3.52 % ID/g | 8.71 % ID/g | 2.12 % ID/g | Not Active | 3.28 % ID/g | 15.82 % ID/g | Ki [21]: 3.9 nM; Drug uptake (Bone [22]): 1.96 % ID/g; Drug uptake (Blood [23]): 3.24 % ID/g; Drug uptake (Liver [24]): 9.2 % ID/g; Drug uptake (Liver [25]): 13.04 % ID/g; Drug uptake (Spleen [26]): 2.88 % ID/g; Drug uptake (Blood [27]): 3.33 % ID/g; Drug uptake (Lung [28]): 5.18 % ID/g; Drug uptake (Lung [29]): 3.22 % ID/g; logD at 0.05 h [30]: 3.45; Drug uptake (Heart [31]): 3.13 % ID/g; Drug uptake (Stomach [32]): 1.37 %ID
